Active and inactive are the calls of the source. The calls are words filed in the database; no cut-off is given here.
The compounds below were run on HeLa (assay: Increase in EGR1 mRNA expression in human HeLa cells after 1 hr by Western blotting). Conditions: in the assay text read “EGR1 protein expression” for “EGR1 mRNA expression”.
Type: functional, cell-based
How it was run: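 Human cervix carcinoma HeLa cells were left untreated or exposed to compound at 10, 20 or 40 for 1 h. Egr-1 protein level was then examined by Western blot.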
`O=C1CC(c2ccccc2O)Oc2ccccc21` (centres undefined) [2'-HYDROXY-FLAVANONE] was tested, and the Activity was “Active”. With `O=C1CC(c2cccc(O)c2)Oc2ccccc21` (centres undefined) [3'-HYDROXYFLAVANONE] the Activity was “Active”.

Each compound was assayed on HEK293 (assay: Increase in EGR1 mRNA expression in human HEK293 cells at 20 ug/mL after 6 to 12 hrs by dual-glo luciferase assay relative to control). Conditions: not given.
Type: functional
How it was run: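 Egr-1 promoter reporter assay after transient transfection. Activity is the level with compound divided by the compound-free control level, with the control set at 1.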
`COc1ccc(C2CC(=O)c3cc(Cl)ccc3O2)cc1OC` (centres undefined) was tested, and the “fold change (FC)” value was 0.7. For `COc1ccc2c(c1)OC(c1ccccc1)CC2=O` (centres undefined), the “fold change (FC)” value was 1.1. With `COc1cc(O)c2c(c1)O[C@H](c1ccccc1)CC2=O` [PINOSTROBIN] the “fold change (FC)” value was 1.6. In the case of `COc1ccc(C2CC(=O)c3c(OC)cc(OC)cc3O2)cc1` (centres undefined), the “fold change (FC)” value is reported as 0.7. `O=C1C[C@@H](c2ccc(O)cc2)Oc2cc(O)cc(O)c21` [NARINGENIN] was tested, and the “fold change (FC)” value was 1.2. For `O=C1CC(c2ccccc2O)Oc2ccc(O)cc21` (centres undefined), the “fold change (FC)” value was 1.2. With `COc1cccc2c1C(=O)CC(c1ccccc1)O2` (centres undefined) the “fold change (FC)” value was 3.6. In the case of `COc1ccc2c(c1)C(=O)CC(c1ccccc1)O2` (centres undefined), the “fold change (FC)” value is reported as 1.6. `O=C1CC(c2ccccc2O)Oc2ccccc21` (centres undefined) [2'-HYDROXY-FLAVANONE] was tested, and the “fold change (FC)” value was 4.2. `COc1ccc([C@@H]2CC(=O)c3c(O)cc(O)cc3O2)cc1O` [HESPERETIN] was tested, and the “fold change (FC)” value was 2.4. For `O=C1CC(c2ccc(O)cc2)Oc2ccccc21` (centres undefined) [4'-HYDROXY-FLAVANONE], the “fold change (FC)” value was 1.4. In the case of `O=C1c2ccc(O)cc2O[C@@H](c2cc(O)c(O)c(O)c2)[C@@H]1O` [DIHYDROROBINETIN], the “fold change (FC)” value is reported as 0.7. In the case of `COc1cc(OC)c2c(c1)OC(c1ccccc1)CC2=O` (centres undefined) [DIMETHYLPINOCEMBRIN], the “fold change (FC)” value is reported as 1.9. For `COc1cccc(C2CC(=O)c3cc(OC)ccc3O2)c1` (centres undefined), the “fold change (FC)” value was 2.5. With `O=C1C[C@@H](c2ccccc2)Oc2cc(O)cc(O)c21` [PINOCEMBRIN] the “fold change (FC)” value was 0.4. With `O=C1CC(c2ccccc2)Oc2ccc(O)cc21` (centres undefined) the “fold change (FC)” value was 1.3. `O=C1CC(c2ccccc2)Oc2ccccc21` (centres undefined) [FLAVANONE] was tested, and the “fold change (FC)” value was 2.3. With `O=C1CC(c2cccc(O)c2)Oc2ccccc21` (centres undefined) [3'-HYDROXYFLAVANONE] the “fold change (FC)” value was 6.7. `COc1ccc(C2CC(=O)c3cc(OC)ccc3O2)c(OC)c1` (centres undefined) was tested, and the “fold change (FC)” value was 1.5. For `COc1cc(O)c2c(c1)OC(c1ccc(O)cc1)CC2=O` (centres undefined), the “fold change (FC)” value was 0.4. With `O=C1c2c(O)cc(O)cc2OC(c2ccc(O)c(O)c2)C1O` (centres undefined) [TAXIFOLIN] the “fold change (FC)” value was 1.3. With `Cc1ccc(C2CC(=O)c3cc(Cl)ccc3O2)cc1` (centres undefined) the “fold change (FC)” value was 0.8. For `COc1cc(O)cc2c1C(=O)CC(c1ccccc1)O2` (centres undefined), the “fold change (FC)” value was 1. In the case of `Cc1ccc(C2CC(=O)c3cccc(Cl)c3O2)cc1` (centres undefined), the “fold change (FC)” value is reported as 1.3. In the case of `O=C1C[C@@H](c2ccc(O)c(O)c2)Oc2cc(O)cc(O)c21` [ERIODICTYOL], the “fold change (FC)” value is reported as 2.1. With `O=C1CC(c2ccccc2)Oc2cc(O)ccc21` (centres undefined) [7-HYDROXYFLAVANONE] the “fold change (FC)” value was 2.1. With `COc1ccc2c(c1)OC(c1cc(OC)c(OC)c(OC)c1)CC2=O` (centres undefined) the “fold change (FC)” value was 1. With `COc1ccc2c(c1)C(=O)CC(c1ccc(OC)c(OC)c1)O2` (centres undefined) the “fold change (FC)” value was 0.7. For `COc1cc(C2CC(=O)c3c(O)cc(O)cc3O2)cc(OC)c1OC` (centres undefined), the “fold change (FC)” value was 1.2. For `O=C1c2ccc(O)cc2OC(c2ccc(O)c(O)c2)C1O` (centres undefined), the “fold change (FC)” value was 1.3. For `COc1ccc2c(c1)C(=O)CC(c1cccc(OC)c1OC)O2` (centres undefined), the “fold change (FC)” value was 3.9. In the case of `COc1cc([C@@H]2CC(=O)c3c(O)cc(O)cc3O2)ccc1O` [HOMOERIODICTYOL], the “fold change (FC)” value is reported as 1.2. With `O=C1CC(c2ccccc2)Oc2c(Cl)cccc21` (centres undefined) the “fold change (FC)” value was 1.7. With `O=C1CC(c2ccc(F)cc2)Oc2c(Cl)cccc21` (centres undefined) the “fold change (FC)” value was 2.4. With `COc1cc(C2CC(=O)c3ccccc3O2)ccc1O` (centres undefined) the “fold change (FC)” value was 5.1. For `COc1ccc(C2CC(=O)c3ccccc3O2)cc1` (centres undefined), the “fold change (FC)” value was 1.2. In the case of `COc1ccc(C2CC(=O)c3ccccc3O2)cc1OC` (centres undefined), the “fold change (FC)” value is reported as 4.3.

Reference: ChEMBL document CHEMBL1154004, “Relationships between the structures of flavanone derivatives and their effects in enhancing early growth response-1 gene expression” (2009)
